Screens as filed in PubChem BioAssay.
CCR6 antagonist = CCR6 (human) receptor antagonism; P51684; CHO-K1 CCR6 PathHunter beta-arrestin, luminescence, CCL20-stimulated; inhibition, % at 20 µM; 0.49% of 340,000 active; AID 493098;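 active = compounds whose inhibition of the agonist-driven luminescence signal at 20 µM reaches about 50%, limit read from the data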;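 note: cells stimulated with CCL20 at 14 nM final; plate controls were DMSO with CCL20 for no effect and DMSO without agonist for full effect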
APJ ag = agonists of human APJ apelin receptor | activation, % at 20 µM | CHO-K1 APJ PathHunter beta-arrestin, luminescence; 0% DMSO wells, 100% apelin | P35414 | 0.11% of 330,000 active;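 active = activation more than six SD over the plate average, tested at 20 µM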;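 note: 0% = DMSO alone and 100% = apelin-13 at 10 nM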
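Assay system: CHO-K1 cells stably expressing ProLink-tagged human APJ and arrestin–beta-gal acceptor. Compound dosing: 20 µM single point, 1% DMSO. Times: 16-18 h seeding, 90 min dark compound exposure, 60 min detection. Detection: beta-gal luminescence. Evaluation: APJ–arrestin association signal. Controls: negative DMSO alone, positive Apelin-13 at 10 nM.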
CXCR6 inh = blocks human CXCR6 beta-arrestin recruitment | O00574 | CHO-K1 PathHunter CXCR6 beta-arrestin, luminescence | inhibition, % at 20 µM | 0.36% of 360,000 active | AID 602244; in the data active = inhibition above about 34%, passing the limit was not always enough;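 note: antagonist mode with CXCL16 agonist at 10 nM final; 0% = 10 nM CXCL16 with DMSO and 100% = unstimulated wells without agonist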
Target sequence (O00574 whole entry, looked up): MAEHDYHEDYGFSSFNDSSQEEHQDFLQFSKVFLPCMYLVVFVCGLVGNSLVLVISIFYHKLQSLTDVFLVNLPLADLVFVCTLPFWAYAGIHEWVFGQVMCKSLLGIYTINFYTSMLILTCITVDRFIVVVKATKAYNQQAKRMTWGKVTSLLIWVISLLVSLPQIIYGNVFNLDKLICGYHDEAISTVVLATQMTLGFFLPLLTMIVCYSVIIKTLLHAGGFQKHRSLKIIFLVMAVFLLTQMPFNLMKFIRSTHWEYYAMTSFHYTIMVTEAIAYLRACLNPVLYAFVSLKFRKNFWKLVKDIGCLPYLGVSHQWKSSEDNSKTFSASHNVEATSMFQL
APJ antag = blocks the human apelin receptor APJ. 0.32% of 330,000 active. AID 2521. P35414. CHO-K1 APJ beta-arrestin complementation, luminescence. inhibition, % at 20 µM;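 active = inhibition above about 40% at 20 µM, limit read from the data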;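 note: cells challenged with 10 nM apelin-13 agonist together with compound; plate controls were apelin-13 plus DMSO wells for no effect and DMSO wells lacking apelin-13 for full effect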
EBI2 block = EBI2 (human) antagonism. P32249. EBI2 beta-arrestin recruitment, luminescence, 7a,25-OHC stimulated. inhibition, % at 5 µM. 0.81% of 360,000 active; in the data active = inhibition above about 38%;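 note: enzyme fragment complementation signal reports receptor beta-arrestin coupling in cells; 0% = agonist plus DMSO wells and 100% = wells without agonist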
APJ antag conf = confirmation of human APJ apelin receptor antagonists. inhibition, % at 20 µM. AID 2766. 66% of 950 active. shares compounds with APJ antag. APJ beta-arrestin recruitment, luminescence, antagonist mode; in the data active = inhibition above about 50%
Numbers without * were called inactive; . = no result shown. An excerpt weighted towards active compounds, which were near 1.5% of everything screened.

SMILES	CCR6 antagonist	APJ ag	CXCR6 inh	APJ antag	EBI2 block	APJ antag conf
Oc1ccc(N=Nc2ccccc2C(F)(F)F)c2cccnc12	58*	-11	22	49*	15	103*
Cc1ccc(N=Nc2ccc(O)c3ncccc23)cc1C	55*	-13	40*	53*	14	68*
CCCCN=c1sc(C(=O)OC)cc(=O)n1CCCC	6	1	-1	11	34	.
CN(C)c1ccc(/C=C/c2ccc3ccccc3[n+]2C)cc1	53*	-3	48*	64*	6	89*
O=C(NCc1ccc(F)cc1)c1ccc(S(=O)(=O)N2CCCCC2)cc1	14	-3	-3	30	12	.
S=C1NCCc2ccccc2C1c1ccccc1Cl (stereo not drawn)	52*	-11	35	44*	9	87*
CN(C)CCNC(=O)c1cccc(-c2cccc3nccn23)c1	.	.	-1	.	-6	.
COc1ccc(C(=O)NC(=S)Nc2nc(-c3ccc(OC)c(Br)c3)cs2)cc1Br	27	-1	15	43*	-12	30
FC(F)(F)c1cccc(CN2CCCCCC2)c1	-2	-3	-4	8	7	.
O=C(NCc1ccc(Cl)cc1)C1CCC(CNc2c(N3CCCC3)c(=O)c2=O)CC1 (stereo not drawn)	7	0	-2	-35	12	.
COC(=O)CS(=O)(=O)c1nnc([C@H](Cc2ccccc2)NC(=O)OC(C)(C)C)o1	77*	-4	56*	48*	-2	73*
CNC(=O)c1nnsc1S(=O)(=O)c1ccc(Cl)cc1	77*	-3	64*	47*	-6	70*
COc1cc(/C=C(\C#N)C(=O)c2ccc(O)c(O)c2)cc(I)c1O	57*	-6	33	42*	10	60*
O=c1[nH]c(C2CCN(S(=O)(=O)Cc3ccccc3)CC2)nc2c1nnn2Cc1ccccc1	12	1	4	4	-11	.
COc1ccc(C2=NN(C(=O)CSc3ncccn3)C(c3ccc(OC)cc3)C2)cc1 (stereo not drawn)	20	1	1	-9	4	.
CN(C)c1ccc2nc3ccc(=[N+](C)C)cc-3sc2c1	36	-6	18	45*	11	33
Cc1ccc(C(=O)COC(=O)CNC(=O)C(c2ccccc2)c2ccccc2)cc1[N+](=O)[O-]	58*	-15	23	64*	10	67*
C=CCN1C(=O)/C(=C/C=C2/N(CC)c3ccc(S(=O)(=O)N(C)C)cc3N2CC)SC1=S	64*	-7	37	52*	25	107*
O=C(Nc1ccc([N+](=O)[O-])cc1)c1ccc(S(=O)(=O)N2CCCC2)cc1	-3	-4	-5	-1	16	.
COCCCNC(=O)c1ccc2c(=O)n(Cc3ccc(Cl)cc3)c(=S)[nH]c2c1	14	-2	3	16	0	.
NS(=O)(=O)c1ccc(N=Nc2c[nH]c(=O)c(O)c2)cc1	71*	-10	44*	53*	14	90*
COc1ccc(CCNC(=O)c2ccc([N+](=O)[O-])cc2)cc1	-10	2	-12	-15	-2	.
COc1cc(OC)cc(C(=O)N2CCN(C(=O)c3cccc(F)c3)CC2)c1	7	-1	-5	1	5	.
CCCSc1cc(NCCOC(C)=O)c([N+](=O)[O-])c2nonc12	17	-4	6	22	8	.
CCOc1cc([N+](=O)[O-])cc(/C=N/NC(=O)c2c(-c3ccccc3)noc2C)c1O	27	-11	14	41*	12	25
SMILES	CCR6 antagonist	APJ ag	CXCR6 inh	APJ antag	EBI2 block	APJ antag conf
Cn1c(SCc2nnc3n2CCCCC3)nc2ccccc21	-6	2	-4	7	-10	.
Cc1[nH]n(-c2ccccc2)c(=O)c1C(C[N+](=O)[O-])c1ccc(F)cc1 (stereo not drawn)	16	1	11	45*	-16	16
COc1ccc(-c2csc(NC(=S)NC(=O)/C=C/c3ccc(C(C)C)cc3)n2)cc1OC	17	-12	22	41*	-3	44
O=C(CN1C(=O)NC(c2ccccc2)(c2ccccc2)C1=O)N1CCOCC1	5	1	10	-12	-8	.
O=C(CSc1nnc(CNC(=O)c2c(F)cccc2Cl)o1)NC1CCCC1	12	-1	-4	2	-6	.
Cc1c(C(=O)NNC(=O)c2ccccc2O)oc2ccccc12	.	.	-1	.	-2	.
COc1cc(C(=O)N2CCN(c3cccc(C)c3C)CC2)cc(OC)c1OC	-2	-4	4	50*	-1	5
COc1ccc(C(=O)Nc2ccc(Cl)c(S(=O)(=O)Nc3ccccc3OC)c2)cc1	21	0	0	41*	2	23
Oc1ccccc1N=Nc1nc(-c2ccccc2)c(-c2ccccc2)[nH]1	70*	-12	33	62*	0	104*
O=[N+]([O-])c1ccc(N=Nc2ncc[nH]2)cc1	68*	-8	52*	41*	31	88*
Cc1ccc2[nH]c3c(=O)n(Cc4ccco4)cnc3c2c1	-9	-3	-17	11	-5	.
COc1ccc(-n2c(C)ccc2-c2ccccc2)cn1	18	-1	7	79*	-4	12
CS(=O)(=O)Nc1ccc(S(=O)(=O)NC2CCCCC2)cc1	4	-3	-7	46*	-4	28
NC(=O)c1sc2nc3c(c(-c4ccc(Cl)cc4)c2c1N)CCCC3	14	-9	4	52*	25	18
Cc1nsc(Nc2ccc([N+](=O)[O-])cc2)c1C#N	56*	-8	50*	71*	23	88*
CC1(C(=O)NC(=S)NNC(=O)c2ccncc2)CCCCC1	29	-5	17	35	3	.
O=C(C[n+]1ccc(-c2cc(C(=O)Nc3cccc(C(F)(F)F)c3)c3ccccc3n2)cc1)c1cccc([N+](=O)[O-])c1	38	-5	27	52*	-9	63*
Clc1cccc(CSc2nnc(-c3c[nH]c4ccccc34)o2)c1	12	0	-4	5	-5	.
CCn1cc(C(=O)NCc2cccc(C(F)(F)F)c2)c(=O)c2ccc(C)nc21	9	0	20	2	-16	.
O=C1NN(c2cccc(Br)c2)C(=O)/C1=C/c1ccc(-c2cc([N+](=O)[O-])ccc2O)o1	86*	-8	62*	61*	12	98*
Cc1[nH]n(C)c(=O)c1[N+](=O)[O-]	4	1	-3	16	-1	.
C/C(=N\NC(=O)c1cc(Br)ccc1O)c1ccccn1	54*	-13	40	44*	36	33
Cc1cc(C)cc(C(=O)NCC(=O)N2CCN(C(c3ccccc3)c3ccccc3)CC2)c1	2	-2	9	-4	-5	.
